# Results: ChEMBL document CHEMBL5385970, “Design, synthesis, and evaluation of novel ferrostatin derivatives for the prevention of HG-induced VEC ferroptosis” (RSC Med Chem, 2024)
# pEC50, pIC50: −log10 of the molar value. Calls of active or inactive are those of the source. No cut-off for these calls is given here.
# Legend:
# HUVEC [1] = test: Cytotoxicity against human HUVEC cells assessed as reduction in erastin-induced cell survival at 10 uM measured for 24 hrs by SRB assay; type: toxicity, cell-based
# Summary of the method: (§1)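 HUVECs (gelatin-coated dishes, M199 with 20% bovine serum and FGF2, 37 °C, 5% CO2) seeded in 96-well plates and incubated overnight. Treated 24 h with 10 μM erastin alone or with compound (10 μM, or a range of concentrations). Cells fixed with TCA, stained with 0.4% SRB in 1% acetic acid, dissolved in 10 mM Tris pH 10.5, A540 read. Survival computed relative to blank and untreated control. At least three separate experiments.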
# HUVEC [2] = test: Anti-ferroptotic activity against Erastin-induced ferroptosis in human HUVEC cells assessed as cell viability incubated for 24 hrs by SRB assay; type: functional, cell-based; summary of the method: as §1
# [3] = Antioxidant activity assessed as DPPH radical scavenging activity incubated for 30 mins; type: functional
# Summary of the method: (§2)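 DPPH at 100 μM in ethanol (180 μL) mixed with compound in DMSO (20 μL), giving 50 μM final compound. Kept 30 min in the dark at room temperature, then A517 read to obtain DPPH clearance. For IC50, a concentration gradient of compound was tested and the curve fitted.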
# [4] = Kinetic solubility of compound in PBS buffer at pH7.4 incubated for; type: physicochemical; conditions: pH 7.4, read-out: Kinetic_solubility
# Summary of the method: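 DMSO stocks ([…]) were diluted 4 μL into 196 μL of 10 mM PBS pH 7.4, giving final concentrations of 3.13–200 μM. Plate shaken for 10 s and incubated 2 h at 37 °C. Solubility taken as the highest concentration with no measurable turbidity.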
# [5] = Antioxidant activity assessed as DPPH radical scavenging activity at 50 uM incubated for 30 mins relative to control; type: functional; summary of the method: as §2
# HUVEC [6] = test: Cytotoxicity against human HUVEC cells assessed as high glucose-induced cell survival at 10 uM measured for 24 hrs by SRB assay; type: toxicity, cell-based
# Summary of the method: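 HUVECs in M199 with 20% bovine serum and FGF2, plated in 96-well plates, incubated overnight. Exposed to 30 mM high glucose alone or with 10 μM compound for 24 h. Viability by SRB (TCA fixation, 0.4% SRB stain, Tris pH 10.5 solubilisation, A540). Survival expressed relative to blank and untreated control. n = 3.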
# HUVEC [7] = test: Cytotoxicity against human HUVEC cells assessed as reduction in cell viability at 10 uM measured for 24 hrs by SRB assay; type: toxicity, cell-based
# Summary of the method: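 HUVECs were grown on gelatin-coated dishes in M199 with 20% bovine serum and 10 IU/mL FGF2 at 37 °C, 5% CO2. Cells were seeded in 96-well plates, incubated overnight, then exposed to compound for 24 h. They were TCA-fixed, stained for 10 min with 0.4% SRB in 1% acetic acid, and dissolved in 10 mM Tris (pH 10.5). A540 survival was calculated relative to blank and control, from at least three experiments.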
# [8] = Microsomal stability in human liver microsome assessed as parent compound remaining measured after 60 mins in absence of NADPH by LC-MS/MS analysis; type: ADME; conditions: liver microsomes, read-out: Stability
# Summary of the method: (§3)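 Compound at 1 μM final was incubated at 37 °C with liver microsomes (human, rat or mouse) in pH 7.4 buffer, with and without NADPH. Verapamil served as reference. Samples taken at 0–60 min and quenched in acetonitrile with tolbutamide internal standard. Analysed by LC-MS/MS on a C18 column with a water/acetonitrile 0.1% TFA gradient. Parent remaining reported at 60 min; T1/2 also derived.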
# [9] = Microsomal stability in rat liver microsome assessed as parent compound remaining measured after 60 mins in absence of NADPH by LC-MS/MS analysis; type: ADME; conditions: liver microsomes, read-out: Stability; summary of the method: as §3
# [10] = Microsomal stability in mouse liver microsome assessed as parent compound remaining measured after 60 mins in absence of NADPH by LC-MS/MS analysis; type: ADME; conditions: liver microsomes, read-out: Stability; summary of the method: as §3
# [11] = Microsomal stability in human liver microsome assessed as parent compound remaining measured after 60 mins in presence of NADPH by LC-MS/MS analysis; type: ADME; conditions: liver microsomes, read-out: Stability; summary of the method: as §3
# [12] = Microsomal stability in rat liver microsome assessed as parent compound remaining measured after 60 mins in presence of NADPH by LC-MS/MS analysis; type: ADME; conditions: liver microsomes, read-out: Stability; summary of the method: as §3
# [13] = Microsomal stability in mouse liver microsome assessed as parent compound remaining measured after 60 mins in presence of NADPH by LC-MS/MS analysis; type: ADME; conditions: liver microsomes, read-out: Stability; summary of the method: as §3
# [14] = Microsomal stability in human liver microsome assessed as half life measured upto 60 mins by LC-MS/MS analysis; type: ADME; conditions: liver microsomes
# [15] = Microsomal stability in rat liver microsome assessed as half life measured upto 60 mins by LC-MS/MS analysis; type: ADME; conditions: liver microsomes
# [16] = Microsomal stability in mouse liver microsome assessed as half life measured upto 60 mins by LC-MS/MS analysis; type: ADME; conditions: liver microsomes
# HUVEC [17] = test: Induction of mitochondrial damage in high glucose-induced human HUVEC cells assessed as increase in monomer formation at 10 uM incubated for 24 hrs by JC-1 staining based flow cytometry analysis; type: functional, cell-based
# HUVEC [18] = test: Upregulation of GPX4 expression in high glucose-induced human HUVEC cells at 10 uM incubated for 24 hrs by Western blot analysis; type: functional, cell-based
# Summary of the method: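 HUVECs exposed 24 h to 30 mM high glucose and 10 μM compound, then lysed in RIPA. Protein by BCA; 15 μg per lane run on 12% SDS-PAGE and blotted to PVDF. Probed with anti-GPX4 (1:1000) and anti-β-actin (1:5000) overnight at 4 °C, detected by ECL, and quantified by densitometry. Untreated cells normalized to 1; n = 3.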
# HUVEC [19] = test: Anti-ferroptotic activity against human HUVEC cells assessed as decrease in intracellular ferrous ion level at 10 uM incubated for 24 hrs by ferroOrange probe based analysis; type: functional, cell-based
# Summary of the method: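 After 24 h with 30 mM high glucose and 10 μM compound, HUVECs were washed three times in serum-free medium. Loaded with 1 μM FerroOrange for 30 min at 37 °C, 5% CO2, then imaged by fluorescence microscopy. Ferrous ion signal quantified relative to untreated control set to 1; n = 3.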
# HUVEC [20] = test: Anti-ferroptotic activity against human HUVEC cells assessed as decrease in LPO level at 10 uM incubated for 24 hrs; type: functional, cell-based
# Summary of the method: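 HUVECs given 30 mM high glucose plus 10 μM compound for 24 h. Cells collected, extracted and sonicated on ice (3 s on, 7 s off, 3 min total), then spun 8000 × g for 10 min at 4 °C. LPO measured in the supernatant with a kit. Values relative to untreated cells set to 1; n = 3.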
# HUVEC [21] = test: Anti-ferroptotic activity against human HUVEC cells assessed as decrease in MDA level at 10 uM incubated for 24 hrs; type: functional, cell-based
# Summary of the method: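 Cells were HUVECs under 30 mM high glucose with 10 μM compound, 24 h. Lysed in Western/IP lysis buffer and spun 10 000 × g for 10 min. MDA measured by kit in the supernatant and normalized to mg protein. Expressed relative to untreated control set to 1; n = 3.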
# HUVEC [22] = test: Inhibition of ROS accumulation in high glucose-induced human HUVEC cells at 10 uM incubated for 24 hrs by DCF-DA staining based fluorescence microscopic analysis
Structure (SMILES),Activity (HUVEC [1]),pEC50 (HUVEC [2]),pIC50 [3],solubility kinetic [4],Activity [5],Activity (HUVEC [6]),further results
O=C(N/N=C/c1cccc(OCc2ccccc2)c1)c1ccc(NC2CCCCC2)c(NCc2ccccc2)c1,Non-Toxic,6.17,4.23,20 µM,52.2%,Non-Toxic,–
COc1ccccc1/C=N/NC(=O)c1ccc(NC2CCCCC2)c(NCc2ccccc2)c1,Non-Toxic,6.19,4.26,25 µM,57.4%,Non-Toxic,–
CN(C)c1ccc(/C=N/NC(=O)c2ccc(NC3CCCCC3)c(NCc3ccccc3)c2)cc1,Non-Toxic,–,–,–,–,–,–
O=C(N/N=C/c1ccc(Cl)cc1)c1ccc(NC2CCCCC2)c(NCc2ccccc2)c1,Non-Toxic,6.14,4.33,28.6 µM,53.4%,Non-Toxic,–
O=C(N/N=C/c1ccc([N+](=O)[O-])cc1)c1ccc(NC2CCCCC2)c(NCc2ccccc2)c1,Non-Toxic,–,–,–,–,–,–
CCOc1ccccc1-n1c(C(C)N2CCN(C(=O)COc3ccc(Cl)cc3)CC2)nc2ccccc2c1=O (stereo not drawn) [ERASTIN],–,–,–,–,–,–,Activity (HUVEC [7]): 75%
O=C(N/N=C/c1ccc(Cl)c(Cl)c1)c1ccc(NC2CCCCC2)c(NCc2ccccc2)c1,Non-Toxic,–,–,–,–,–,–
N#Cc1cccc(/C=N/NC(=O)c2ccc(NC3CCCCC3)c(NCc3ccccc3)c2)c1,Non-Toxic,6.21,4.41,22.2 µM,59.6%,Non-Toxic,–
O=C(N/N=C/c1cccc([N+](=O)[O-])c1)c1ccc(NC2CCCCC2)c(NCc2ccccc2)c1,Non-Toxic,6.16,4.34,20 µM,53.3%,Non-Toxic,–
O=C(N/N=C/c1ccc(F)c([N+](=O)[O-])c1)c1ccc(NC2CCCCC2)c(NCc2ccccc2)c1,Toxic,–,–,–,–,–,–
O=C(N/N=C/c1ccccc1OCc1ccccc1)c1ccc(NC2CCCCC2)c(NCc2ccccc2)c1,Toxic,–,–,–,–,–,–
O=C(N/N=C/c1ccc(F)c(Br)c1)c1ccc(NC2CCCCC2)c(NCc2ccccc2)c1,Non-Toxic,–,–,–,–,–,–
O=C(N/N=C/c1cccc(O)c1O)c1ccc(NC2CCCCC2)c(NCc2ccccc2)c1,Toxic,–,–,–,–,–,–
O=C(N/N=C/c1ccccc1)c1ccc(NC2CCCCC2)c(NCc2ccccc2)c1,Non-Toxic,–,–,–,–,–,–
COc1ccc(/C=N/NC(=O)c2ccc(NC3CCCCC3)c(NCc3ccccc3)c2)c(O)c1,Non-Toxic,–,–,–,–,–,–
CCOC(=O)c1ccc(NC2CCCCC2)c(N)c1,–,6.22,4.27,> 200 µM,52.5%,Non-Toxic,remaining at 1 h [8]: 6%; remaining at 1 h [9]: 4%; remaining at 1 h [10]: 5%; remaining at 1 h [11]: 7.6%; remaining at 1 h [12]: 6.1%; remaining at 1 h [13]: 6.6%; half-life [14]: 16.8 min; half-life [15]: 18.4 min; half-life [16]: 2.7 min
O=C(N/N=C/c1ccc(OCc2ccccc2)cc1)c1ccc(NC2CCCCC2)c(NCc2ccccc2)c1,Non-Toxic,6.30,4.42,20 µM,65.9%,Non-Toxic,Activity (HUVEC [17]): Active; Activity (HUVEC [18]): Active; Activity (HUVEC [19]): Active; Activity (HUVEC [20]): Active; Activity (HUVEC [21]): Active; remaining at 1 h [8]: 105%; remaining at 1 h [9]: 110%; remaining at 1 h [10]: 38%; remaining at 1 h [11]: 0.6%; remaining at 1 h [12]: 1%; remaining at 1 h [13]: 1%; half-life [14]: 4.9 min; half-life [15]: 9.1 min; half-life [16]: 9 min; Activity (HUVEC [22]): Active
CCOC(=O)c1ccc(NC2CCCCC2)c(NCc2ccccc2)c1,–,–,4.33,6.2 µM,56.4%,–,–
O=C(N/N=C/c1ccc(Br)cc1)c1ccc(NC2CCCCC2)c(NCc2ccccc2)c1,Non-Toxic,–,–,–,–,–,–
O=C(N/N=C/c1ccc(N2CCCC2)cc1)c1ccc(NC2CCCCC2)c(NCc2ccccc2)c1,Non-Toxic,–,–,–,–,–,–
COc1cc(/C=N/NC(=O)c2ccc(NC3CCCCC3)c(NCc3ccccc3)c2)cc(OC)c1,Non-Toxic,–,–,–,–,–,–
N#Cc1ccc(/C=N/NC(=O)c2ccc(NC3CCCCC3)c(NCc3ccccc3)c2)cc1,Toxic,–,–,–,–,–,–
O=C(N/N=C/c1ccc(O)cc1)c1ccc(NC2CCCCC2)c(NCc2ccccc2)c1,Non-Toxic,6.10,4.25,28.6 µM,53.3%,Non-Toxic,–
